Bioassay records (PubChem BioAssay)
Only some compounds are listed: those with a hit (about 5.3% of all), similar ones and a draw of the others.
Beta apoptosis: beta cell apoptosis inhibition | INS-1E cytokine-induced death, ATP luminescence, 48 h; percent of positive-control rescue, neutral wells zero | 300,000 compounds, 0.8% hits | protection from apoptosis, % (concentration not given with the values) | AID 435005;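 active = Every replicate reaches about 75%, or at least half do and their mean reaches it too, limit read from the data; inconclusive = At least half of replicates reach the limit but their mean does not; inactive = Under half of replicates reach the limit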;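 also: 0% = cytokine-treated negative control wells and 100% = positive control rescue; higher means more ATP so stronger rescue from cytokine killing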
T cruzi repl: T. cruzi replication inhibition; T. cruzi beta-gal in NIH3T3, luminescence, 90 h; inhibition, % (concentration not given with the values); 300,000 compounds, 1.4% hits; AID 1885;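 active = mean inhibition across valid replicates above about 55%, limit read from the data; inconclusive = mean below that limit but half or more replicates reach it; inactive = mean below it, under half of replicates reach it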;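 also: signal also drops with host cell toxicity which is not excluded here; 0% = plate median of DMSO wells and 100% = zero luminescence signal; higher percent means less beta-gal luminescence so fewer parasites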
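assay system = mouse NIH/3T3 fibroblasts infected with β-gal-expressing T. cruzi Tulahuen C4 | input = 5,000 NIH/3T3 host cells per well | buffer or medium = DMEM plus 2% FBS | timing = 3 h host attachment, then at least 90 h co-culture | measured by = GalScreen luminescence, 60 min | evaluation = luminescence reflecting intracellular parasite burden, expressed as percent inhibition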
CSC inhib: cancer stem cell inhibition; inhibition, % at 7.5 µM; cancer stem cell-like cells viability, luminescence; 300,000 compounds, 1.1% hits; in the data active = inhibition above about 75%; inconclusive = no clear call, values can overlap the other calls; tested in HMLE shEcad cells
NLRP3 yeast inh: inhibitors of NALP3 inflammasome in yeast; AID 2825; 330,000 compounds, 0.39% hits; inhibition, % at 10 µM; Yeast reconstituted NLRP3/ASC/caspase-1, beta-gal luminescence, 24 h;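 active = inhibition of 50% or more; inactive = inhibition below 50%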;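 also: plate controls were induced DMSO wells for no effect and uninduced yeast grown without galactose for full effect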
Mdm2-MdmX inh: disrupts the human Mdm2-MdmX interaction; inhibition, % at 8 µM; 330,000 compounds, 3% hits; AID 485346; SaOS-2 split-luciferase Mdm2/MdmX complementation, luminescence;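 active = inhibition of at least 50% at 8 µM in the primary screen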
Target sequence (O15151 whole entry, looked up): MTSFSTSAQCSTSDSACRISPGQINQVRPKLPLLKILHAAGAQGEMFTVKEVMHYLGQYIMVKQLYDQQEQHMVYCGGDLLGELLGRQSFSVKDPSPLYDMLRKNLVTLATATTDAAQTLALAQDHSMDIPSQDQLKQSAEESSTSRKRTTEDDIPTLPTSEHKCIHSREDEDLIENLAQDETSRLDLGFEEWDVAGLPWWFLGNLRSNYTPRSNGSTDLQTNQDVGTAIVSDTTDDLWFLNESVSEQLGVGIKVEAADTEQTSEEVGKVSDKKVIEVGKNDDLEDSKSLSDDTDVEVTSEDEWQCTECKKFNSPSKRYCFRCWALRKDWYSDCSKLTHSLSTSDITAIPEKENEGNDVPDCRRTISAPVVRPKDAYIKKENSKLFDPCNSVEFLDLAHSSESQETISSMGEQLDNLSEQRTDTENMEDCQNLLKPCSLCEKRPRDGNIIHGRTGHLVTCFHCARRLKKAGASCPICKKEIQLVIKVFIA
Target sequence (Q00987 whole entry, looked up): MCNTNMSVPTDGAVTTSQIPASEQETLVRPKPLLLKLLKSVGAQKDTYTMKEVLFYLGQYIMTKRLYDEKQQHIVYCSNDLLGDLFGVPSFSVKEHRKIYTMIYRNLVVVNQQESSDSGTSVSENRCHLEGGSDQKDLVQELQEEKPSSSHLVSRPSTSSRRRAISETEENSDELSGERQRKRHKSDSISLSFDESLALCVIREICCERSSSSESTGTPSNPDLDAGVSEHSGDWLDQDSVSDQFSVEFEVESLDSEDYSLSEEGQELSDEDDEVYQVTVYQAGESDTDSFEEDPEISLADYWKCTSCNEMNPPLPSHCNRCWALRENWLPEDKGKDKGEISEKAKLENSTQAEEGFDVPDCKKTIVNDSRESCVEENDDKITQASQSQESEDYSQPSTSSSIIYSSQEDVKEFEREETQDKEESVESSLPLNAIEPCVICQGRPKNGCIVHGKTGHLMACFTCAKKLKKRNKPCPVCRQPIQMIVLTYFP
Calb FLC: affects C. albicans growth with fluconazole. 300,000 compounds, 0.57% hits. growth inhibition, % (no concentration beside the values). C. albicans CaCi-2 (fluconazole-resistant clinical isolate) + fluconazole, Alamar Blue growth, 48 h;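 active = growth inhibition above about 58% in most replicates, limit read from the data, passing the limit was not always enough; inconclusive = exactly half the replicates above a set limit; inactive = most replicates below a set limit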;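 also: all wells also contain fluconazole at 8 µg/ml as a sub-toxic cotreatment; 0% = median of DMSO wells and 100% = median of geldanamycin control wells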
* marks the source's active call; other numbers are inactive results; ? = inconclusive; . = no result given.

SMILES | Beta apoptosis | T cruzi repl | CSC inhib | NLRP3 yeast inh | Mdm2-MdmX inh | Calb FLC
COc1cccc(-c2cc3nc(-c4ccccc4)cc(N4CCCC(O)C4)n3n2)c1 (configuration not stated) | 13 | 37 | 90* | 21 | 32 | 1
COC(=O)c1ccc(NS(=O)(=O)c2cc(-c3cc(C)no3)ccc2OC)cc1 | 17 | -19 | 61 | -22 | 46 | 88*
O=C(Nc1ccc(Cl)c(Cl)c1)OCc1cccnc1 | 12 | 65* | 4 | -15 | 24 | -12
CC(=O)Nc1ccc2nc(C3CC3)n(Cc3ccc(Cl)cc3)c(=O)c2c1 | -4 | 27 | 2 | 24 | -107 | 9
Cc1ccc(CS(=O)Cc2ccc(C(=O)N3CCN(c4ccccc4)CC3)o2)cc1 (configuration not stated) | -4 | 56* | -6 | 10 | -6 | -3
O=C1NCCc2c1[nH]c1ccccc21 | -1 | 8 | . | 5 | 11 | -2
COc1cccc(NC(=O)c2ccncc2)c1 | -4 | 1 | -8 | 5 | 6 | 6
Cc1c(C(=O)N2CCN(Cc3ccccc3)CC2)oc2c1C(=O)CCC2 | 0 | 0 | -11 | 4 | 17 | 1
CCOC(=O)C1CCCC(NS(=O)(=O)c2ccc(NC(C)=O)cc2)C1 (configuration not stated) | -1 | -12 | -6 | -1 | -24 | -23
COc1ccc([N+](=O)[O-])cc1NC(=O)Cc1ccc(C)cc1 | . | -1 | . | 4 | -6 | -2
COc1ccc(CCNC(=O)C2CCN(S(=O)(=O)c3ccc(F)cc3)CC2)cc1 | 4 | 0 | -16 | 10 | 16 | -3
CC(=O)n1cc([C@H]2C=C(C(=O)NCc3ccccc3)O[C@@H](OCCCCO)C2)c2ccccc21 | 3 | -12 | 14 | 4 | 12 | -16
CCCCCCOc1ccc(C(CC(=O)O)C(N)=O)cc1 (configuration not stated) | -4 | 4 | -9 | -6 | 9 | 0
Cc1ccc(C(=O)CC(=O)c2ccccc2)cc1 | 6 | -7 | -17 | 20 | -6 | -3
c1ccc(-c2nnc3sc(CN4CCc5ccccc54)cn23)cc1 | 17 | -29 | 76* | 12 | 11 | -3
COc1ccc2sc(N(CCCN(C)C)C(=O)c3ccc(S(=O)(=O)N4CCCC4)cc3)nc2c1 | . | 45 | 7 | 7 | 9 | -1
NC1=C(Br)C(=O)c2ccccc2C1=O | 102* | -5 | 59 | 29 | 43 | -8
O=C(Nc1ccccc1)Nc1ccc(O)c2ccccc12 | 11 | 9 | 98* | 22 | 29 | 9
CNC(C)C(=O)NC(C(=O)N1CCCC1C(=O)NNc1ccccc1)C(C)C (configuration not stated) | 5 | . | 98* | 16 | -20 | .
CN(C)S(=O)(=O)Oc1ccsc1C(=O)Nc1cccc(Cl)c1Cl | 0 | 62* | 4 | 21 | 36 | 8
O=C(c1ccc2c3n(nc2c1)-c1ccccc1CO3)N1CCOCC1 | . | -11 | 98* | 2 | -25 | 3
Cc1ccc(C(=O)NC(=S)/C=C2\N(C)c3ccccc3C2(C)C)cc1 | 94* | 44 | 11 | 8 | 19 | 39
CCN1CCc2nc3ccccc3c(C(=O)Nc3ccc(NC(C)=O)cc3)c2C1 | 0 | 4 | 5 | 3 | 3 | -10
O=Cc1cc([N+](=O)[O-])ccc1N1CCN(Cc2ccc3c(c2)OCO3)CC1 | -1 | 10 | -3 | 14 | 20 | -19
Cn1cnc(S(=O)(=O)N2CCN(c3cccc(C(F)(F)F)c3)CC2)c1 | 0 | -12 | . | 1 | 10 | -8
SMILES | Beta apoptosis | T cruzi repl | CSC inhib | NLRP3 yeast inh | Mdm2-MdmX inh | Calb FLC
CCN(CC)CCN(C(=O)CCOc1ccccc1)c1nc2c(F)cc(F)cc2s1 | -4 | 56* | 3 | 19 | -7 | 21
CC(C)(C)n1ncc2c(=O)n(Cc3cccc(Cn4cnc5c(cnn5C(C)(C)C)c4=O)c3F)cnc21 | 87* | . | . | 15 | 36 | .
COCCN(C(=O)c1ccc(N2CCCC2=O)cc1)c1c(N)n(CC(C)C)c(=O)[nH]c1=O | 4 | . | . | 16 | -4 | .
O=C(NCC1CCCCC1)c1cc2ccccc2cc1O | -7 | 4 | 83* | 8 | -17 | 4
Nc1cccc(-c2nc3ccccc3s2)c1 | -3 | 3 | 9 | 26 | -156 | -1
COc1cccc(N2CCc3c(C)nc4ccc(Cl)cc4c32)c1 | 17 | 19 | 39 | . | . | 2
CN(C)CCn1c(=O)n(Cc2ccco2)c(=O)c2c3c(sc21)CCCCC3 | 6 | 55* | -12 | 10 | -3 | 10
CCC(C)Oc1ccc(/C=C/c2[nH]c(=O)[nH]c(=O)c2[N+](=O)[O-])cc1OC (configuration not stated) | . | -3 | 2 | 8 | 11 | 5
O=C(c1cccc(Br)c1)c1coc2ccc(O)cc12 | 3 | . | 91* | 21 | -127 | .
Fc1cccc(Cl)c1-c1nnc2ccc3ccccc3n12 | 101* | 32 | -6 | 9 | 23 | -30
Cc1ccc(C)c(NC(=S)c2nc3ccccc3s2)c1 | 14 | -9 | 8 | 17 | -31 | -2
Cc1ccsc1/C=C/c1ccc2cccc(O)c2n1 | 22 | 22 | 92* | 26 | -42 | 29
O=[N+]([O-])c1cccc(-c2nc(-c3cccs3)c(-c3cccs3)[nH]2)c1 | 44 | 36 | . | -13 | 8 | -2
COC(=O)N1C(=O)[C@](c2ccccc2)(C(C)C)N1C(=O)OC | 3 | -25 | 11 | 11 | 35 | -8
NNc1nc(-c2ccccc2Cl)nc2ccccc12 | 0 | -3 | -4 | 15 | 14 | 11
Cc1onc(-c2ccccc2Cl)c1C(=O)N/N=C(\N)COc1ccc(Cl)cc1 | 25 | 12 | 21 | -1 | 31 | -18
O=C(COC(=O)C12CC3CC(CC(O)(C3)C1)C2)Nc1ccc(Cl)cc1F | -2 | . | -3 | -9 | -57 | .
COc1ccc(C2/C=C\CN(C(=O)C3CC3)[C@H](Cc3ccccc3)C(=O)N2Cc2ccc(F)cc2)cc1 (some centres not stated) | 86* | 13 | 0 | 6 | 40 | 17
Cc1nc2c(C(=O)NCCC(C)C)c[nH]n2c(=O)c1Cl | -13 | -6 | 18 | 2 | 23 | -4
CCc1ccccc1NC(=S)N1CCCCCC1 | 0 | . | 0 | 4 | 1 | 117*
COc1cccc(-c2sc3ccc(OC)cc3c2-c2ccc(OCCN3CCOCC3)cc2)c1 | -4 | . | 104* | -2 | 9 | .
COc1ccccc1-c1nc(-c2ccccn2)no1 | . | -10 | 45 | 11 | 29 | 1
Cc1ccc(OCCSc2nc(NC(C)C)nc(NC(C)C)n2)cc1 | 39 | 34 | 90* | 13 | 4 | -6
